Consider five compounds from ChEMBL document CHEMBL4261545, “Extraction of antioxidant and antiproliferative ingredients from fruits of Rubus chingii Hu by active tracking guidance” (Medchemcomm, 2017).

Values after ≈ are worked out from the molar mass of the structure shown. Active and inactive are the calls of the source. The rule behind the calls is not given here.

Experiment [1] has as its system HepG2. Briefly: Cytotoxicity against human HepG2 cells after 24 hrs by MTT assay. The experiment is classed as functional, cell-based. The procedure, abridged: (§1)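 Cells grown in DMEM with 10% heat-inactivated FBS, penicillin and streptomycin at 37 °C, 5% CO2. Seeded 5×10^4 cells per well and treated 24 h after seeding. Samples dissolved in DMSO and diluted in medium, final DMSO under 0.1% (v/v). After 24 h exposure, MTT (0.5 mg mL-1) was added for 4 h at 37 °C and absorbance read at 490 nm. Inhibition % = (1 − ODsample/ODcontrol)×100, run in triplicate.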
(In general: Tetrazolium dyes change colour on reduction, which living cells bring about.)

The test system of experiment [2] is Bel-7402. Briefly: Cytotoxicity against human Bel7402 cells after 24 hrs by MTT assay. It is filed as functional, cell-based. The essentials:
as §1

Experiment [3] deals with A549. Briefly: Cytotoxicity against human A549 cells after 24 hrs by MTT assay. It is filed as functional, cell-based. The essentials:
as §1

The subject of experiment [4] is MCF7. Briefly: Cytotoxicity against human MCF7 cells after 24 hrs by MTT assay. The experiment is classed as functional, cell-based. The essentials:
as §1

In experiment [5] the test system is HepG2. As to the kind of experiment: Cytotoxicity against human HepG2 cells assessed as inhibition of cell proliferation at 100 ug/ml after 24 hrs by MTT assay relative to control. The experiment is classed as functional. The essentials:
(§2)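 Cells (from the CAS cell bank) were grown in DMEM with 10% heat-inactivated FBS, penicillin and streptomycin at 37 °C under 5% CO2. They were seeded at 5×10^4 cells/well and treated 24 h later. Samples were dissolved in DMSO and diluted in medium (final DMSO <0.1%) for 24 h. MTT (0.5 mg/mL) was added for 4 h at 37 °C and A490 read. Inhibition = (1 − OD sample/OD control)×100, in triplicate.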

The test system of experiment [6] is Bel-7402. As to the kind of experiment: Cytotoxicity against human Bel7402 cells assessed as inhibition of cell proliferation at 100 ug/ml after 24 hrs by MTT assay relative to control. Particulars: for inhibition at 100 µg/mL: Bel-7402, 24 h. The experiment is classed as functional. The essentials: as §1
For experiment [7], the system named is A549. Briefly: Cytotoxicity against human A549 cells assessed as inhibition of cell proliferation at 100 ug/ml after 24 hrs by MTT assay relative to control. It is filed as functional. The procedure, abridged: as §2
Experiment [8] relates to MCF7. Briefly: Cytotoxicity against human MCF7 cells assessed as inhibition of cell proliferation at 100 ug/ml after 24 hrs by MTT assay relative to control. The experiment is classed as functional. The essentials: as §2
Experiment [9] relates to MCF7. Briefly: Induction of morphological changes in human MCF7 cells after 24 hrs by phase contrast microscopic method. It is filed as functional, cell-based. The essentials: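 MCF-7 cells were kept in DMEM with 10% heat-inactivated FBS at 37 °C, 5% CO2, exposed to compound for 24 h, then examined for morphological changes by phase-contrast microscopy.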

As usually defined, the IC50 is the concentration that gives 50% inhibition. The term inhibition denotes the percentage by which the read-out fell short of the control. Regarding `C[C@@H]1CC[C@]2(C(=O)O)CC[C@]3(C)C(=CC[C@@H]4[C@@]5(C)C[C@@H](O)[C@H](O)C(C)(C)[C@@H]5CC[C@]43C)[C@@H]2[C@]1(C)O` [TOMENTIC ACID], the Activity result in the experiment with HepG2 [1], in the experiment on Bel-7402 [2], in the experiment on A549 [3] and in the experiment with MCF7 [4] was “Dose-dependent effect” each time. The IC50 stood at 40.6 µg/mL (≈ 83 µM) with HepG2 [1] (HepG2, 24 h); 54.2 µg/mL (≈ 111 µM) in the experiment with Bel-7402 [2] (Bel-7402, 24 h); 62.4 µg/mL (≈ 128 µM) in the experiment on A549 [3] (A549, 24 h); 24.2 µg/mL (≈ 49.6 µM) with MCF7 [4] (MCF7, 24 h). Moreover, the inhibition at 100 µg/mL was found to be 82.8% with HepG2 [5] (HepG2, 24 h); 80.2% with Bel-7402 [6]; 72.4% in the experiment with A549 [7] (A549, 24 h); 91.8% in the experiment with MCF7 [8] (MCF7, 24 h). Further, the result with MCF7 [9] was Active.

For the compound `CC[C@H](CC[C@@H](C)[C@H]1CC[C@H]2[C@@H]3CC=C4C[C@@H](O[C@@H]5O[C@H](CO)[C@@H](O)[C@H](O)[C@H]5O)CC[C@]4(C)[C@H]3CC[C@]12C)C(C)C`, the Activity result in the experiment on HepG2 [1], in the experiment on Bel-7402 [2], with A549 [3] and with MCF7 [4] was “Dose-dependent effect” throughout.

`C[C@@]12CCC[C@@](C)(C(=O)O)[C@H]1CC[C@@]13C[C@@H](CC[C@H]12)[C@](O)(CO)C3`: the Activity entry in the experiment on HepG2 [1], with Bel-7402 [2], with A549 [3] and with MCF7 [4] was “Dose-dependent effect” in each case.

In the case of `O=c1[nH]cc(F)c(=O)[nH]1`, the inhibition result in the experiment with HepG2 [5], in the experiment on Bel-7402 [6], with A549 [7] and with MCF7 [8] was “Active” each time.

As to `CC1(C)CC[C@]2(C(=O)O)CC[C@]3(C)C(=CC[C@@H]4[C@@]5(C)CC[C@H](O)C(C)(C)[C@@H]5CC[C@]43C)[C@@H]2C1` [OLEANOLIC_ACID], the Activity entry with HepG2 [1], in the experiment on Bel-7402 [2], in the experiment with A549 [3] and with MCF7 [4] was “Dose-dependent effect” in each case. Also, in the experiment with Bel-7402 [6], the inhibition at 100 µg/mL was 55.2%.
